From ChEMBL document CHEMBL4689842, “EUbOPEN Chemogenomics Library wave 1” (2021)
Values joined by “and” are separate entries in the source; they are usually repeats but may differ in a detail not shown here. Equal entries are not always repeated.

System: HEK-293T
Test: Multiplex assay against HEK293T;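 on Population Tubulin-Different-Phenotype (%): share of the cells with healthy nuclei that show this phenotype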
Assay type: toxicity, cell-based
Conditions: human
Summary of the method: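 Live cells were stained at seeding with Hoechst33342, BioTracker Green Microtubule Cytoskeleton Dye, MitoTracker Red and Annexin V Alexa Fluor 680. Following compound addition, they were imaged on a CQ1 microscope at 37°C and 5% CO2 and gated by CellPathfinder machine learning into Hoechst high-intensity objects or normal cells, with normal cells split into healthy, pyknosed or fragmented nuclei and pyknosed cells into mitotic or apoptotic. Tubulin, mitochondrial-mass and membrane-permeability phenotypes are per cents of healthy-nucleus cells.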

[1] = 12 h, 1 µM, compound concentration 1 uM, replicate 1
[2] = 12 h, 1 µM, compound concentration 1 uM, replicate 2
[3] = 12 h, 10 µM, compound concentration 10 uM, replicate 1
[4] = 12 h, 10 µM, compound concentration 10 uM, replicate 2
[5] = 24 h, 1 µM, compound concentration 1 uM, replicate 1
[6] = 24 h, 1 µM, compound concentration 1 uM, replicate 2
[7] = 24 h, 10 µM, compound concentration 10 uM, replicate 1
[8] = 24 h, 10 µM, compound concentration 10 uM, replicate 2
[9] = 48 h, 10 µM, compound concentration 10 uM, replicate 1
[10] = 48 h, 10 µM, compound concentration 10 uM, replicate 2

`NC(=O)Nc1cc(-c2cccc(F)c2)sc1C(=O)N[C@H]1CCCNC1` [AZD-7762] was tested, and the “Population Fragmented Nuclei (%)” value [1] was 18%, the “Population Healthy Nuclei (%)” value [1] was 54% and the “Population Hoechst High Intensity Objects (%)” value [1] was 13%. For the same compound, the “Population Mitochondria Different-Phenotype (%)” value [1] was 5%, the “Population Normal (%)” value [1] was 86% and the “Population Pyknosed Nuclei (%)” value [1] was 26%. For the same compound, the “Population Tubulin-Different-Phenotype (%)” value [1] was 3%, the “Total Cell Count” value [1] was 661 and the “Population Apoptotic (%)” value [2] was 18%. For the same compound, the “Population Fragmented Nuclei (%)” value [2] was 6%, the “Population Healthy Nuclei (%)” value [2] was 73% and the “Population Hoechst High Intensity Objects (%)” value [2] was 5%. The “Population Membrane Permeable-Phenotype (%)” value [2] was 5%, the “Population Mitochondria Different-Phenotype (%)” value [2] was 20% and the “Population Mitotic Cells (%)” value [2] was 81%. The “Population Normal (%)” value [2] was 94%, the “Population Pyknosed Nuclei (%)” value [2] was 19% and the “Population Tubulin-Different-Phenotype (%)” value [2] was 25%. The “Total Cell Count” value [2] was 1132, the “Population Fragmented Nuclei (%)” value [3] was 28% and 23% and the “Population Hoechst High Intensity Objects (%)” value [3] was 18% and 14%. For the same compound, the “Population Membrane Permeable-Phenotype (%)” value [3] was 5% and 4%, the “Population Normal (%)” value [3] was 81% and 85% and the “Population Pyknosed Nuclei (%)” value [3] was 59% and 21%. For the same compound, the “Population Apoptotic (%)” value [4] was 27% and 9%, the “Population Fragmented Nuclei (%)” value [4] was 8% and 10% and the “Population Healthy Nuclei (%)” value [4] was 28% and 66%. The “Population Hoechst High Intensity Objects (%)” value [4] was 4% and 2%, the “Population Membrane Permeable-Phenotype (%)” value [4] was 0% and 3% and the “Population Mitochondria Different-Phenotype (%)” value [4] was 30% and 18%. The “Population Mitotic Cells (%)” value [4] was 72% and 90%, the “Population Normal (%)” value [4] was 95% and 97% and the “Population Pyknosed Nuclei (%)” value [4] was 63% and 22%. The “Population Tubulin-Different-Phenotype (%)” value [4] was 14% and 21%, the “Population Apoptotic (%)” value [5] was 19% and the “Population Fragmented Nuclei (%)” value [5] was 18%. The “Population Healthy Nuclei (%)” value [5] was 42%, the “Population Hoechst High Intensity Objects (%)” value [5] was 12% and the “Population Membrane Permeable-Phenotype (%)” value [5] was 9%. The “Population Mitochondria Different-Phenotype (%)” value [5] was 7%, the “Population Mitotic Cells (%)” value [5] was 80% and the “Population Normal (%)” value [5] was 87%. The “Population Pyknosed Nuclei (%)” value [5] was 38%, the “Population Tubulin-Different-Phenotype (%)” value [5] was 14% and the “Total Cell Count” value [5] was 632. The “Population Apoptotic (%)” value [6] was 35%, the “Population Fragmented Nuclei (%)” value [6] was 8% and the “Population Healthy Nuclei (%)” value [6] was 39%. The “Population Hoechst High Intensity Objects (%)” value [6] was 6%, the “Population Membrane Permeable-Phenotype (%)” value [6] was 8% and the “Population Mitochondria Different-Phenotype (%)” value [6] was 33%. The “Population Mitotic Cells (%)” value [6] was 64%, the “Population Normal (%)” value [6] was 93% and the “Population Pyknosed Nuclei (%)” value [6] was 51%. The “Population Tubulin-Different-Phenotype (%)” value [6] was 62%, the “Total Cell Count” value [6] was 1019 and the “Population Apoptotic (%)” value [7] was 26% and 66%. For the same compound, the “Population Fragmented Nuclei (%)” value [7] was 22% and 33%, the “Population Hoechst High Intensity Objects (%)” value [7] was 13% and 14% and the “Population Membrane Permeable-Phenotype (%)” value [7] was 8% and 0%. For the same compound, the “Population Mitotic Cells (%)” value [7] was 73% and 33%, the “Population Normal (%)” value [7] was 86% and 85% and the “Population Pyknosed Nuclei (%)” value [7] was 36% and 58%. The “Population Tubulin-Different-Phenotype (%)” value [7] was 36% and 50%, the “Population Apoptotic (%)” value [8] was 52% and 23% and the “Population Fragmented Nuclei (%)” value [8] was 12% and 17%. The “Population Hoechst High Intensity Objects (%)” value [8] was 6% and 5%, the “Population Membrane Permeable-Phenotype (%)” value [8] was 10% and the “Population Mitochondria Different-Phenotype (%)” value [8] was 20% and 48%. The “Population Mitotic Cells (%)” value [8] was 47% and 76%, the “Population Normal (%)” value [8] was 93% and 95% and the “Population Pyknosed Nuclei (%)” value [8] was 80% and 47%. The “Population Tubulin-Different-Phenotype (%)” value [8] was 30% and 63%, the “Population Apoptotic (%)” value [9] was 75% and the “Population Fragmented Nuclei (%)” value [9] was 43%. The “Population Healthy Nuclei (%)” value [9] was 3%, the “Population Hoechst High Intensity Objects (%)” value [9] was 21% and the “Population Membrane Permeable-Phenotype (%)” value [9] was 0%. The “Population Mitochondria Different-Phenotype (%)” value [9] was 100%, the “Population Mitotic Cells (%)” value [9] was 25% and the “Population Normal (%)” value [9] was 78%. For the same compound, the “Population Pyknosed Nuclei (%)” value [9] was 53%, the “Population Tubulin-Different-Phenotype (%)” value [9] was 0% and the “Total Cell Count” value [9] was 191. The “Population Fragmented Nuclei (%)” value [10] was 13%, the “Population Healthy Nuclei (%)” value [10] was 12% and the “Population Hoechst High Intensity Objects (%)” value [10] was 8%. The “Population Membrane Permeable-Phenotype (%)” value [10] was 5%, the “Population Mitochondria Different-Phenotype (%)” value [10] was 66% and the “Population Mitotic Cells (%)” value [10] was 24%. The “Population Normal (%)” value [10] was 91%, the “Population Pyknosed Nuclei (%)” value [10] was 74% and the “Population Tubulin-Different-Phenotype (%)” value [10] was 61%. For the same compound, the “Total Cell Count” value [10] was 161.
